Only some compounds are listed: those with a hit (about 2.2% of all), similar ones and a draw of the others.
NR2E3 ag-1 = NR2E3 agonists in two-hybrid cells, primary screen, cell-based, luminescence, CHO-S, Gal4-NCOR/VP16-NR2E3; luciferase; AID 602229, 2012; Photoreceptor-specific nuclear receptor (Homo sapiens), Q9Y5X4; actives 0.35% (n = 360,000); inhibition of corepressor binding, % at 3.98 µM;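 active means inhibition above the mean of all tested compounds plus 3 SD, cut at about 70% in these data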;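 further: 0% = DMSO with NR2E3 transfected cells and 100% = cells lacking NR2E3 construct; higher means lower luciferase signal from less NR2E3 corepressor binding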
Target sequence (Q9Y5X4 whole entry, looked up, the tested form may be a part): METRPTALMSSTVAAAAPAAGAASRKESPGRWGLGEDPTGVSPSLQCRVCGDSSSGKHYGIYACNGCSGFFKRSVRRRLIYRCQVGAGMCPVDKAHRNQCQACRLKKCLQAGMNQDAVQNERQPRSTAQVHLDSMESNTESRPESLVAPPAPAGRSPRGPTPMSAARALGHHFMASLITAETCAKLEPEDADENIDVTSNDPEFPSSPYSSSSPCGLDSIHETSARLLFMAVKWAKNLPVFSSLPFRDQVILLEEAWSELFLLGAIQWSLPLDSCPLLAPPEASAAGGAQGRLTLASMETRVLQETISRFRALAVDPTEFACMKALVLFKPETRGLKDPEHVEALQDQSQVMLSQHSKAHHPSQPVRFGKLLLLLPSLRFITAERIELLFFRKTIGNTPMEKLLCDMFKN
GalR3 antagonist = GalR3 antagonists in HEK293 cells, primary screen, cell-based, fluorescence readout; actives 0.44% (n = 360,000); HEK293 GalR3-CNG cAMP membrane potential fluorescence; galR3 body fused to GalR1 C-terminus; inhibition, % at 3 µM; AID 651719, 2012;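 active means inhibition above the screen-wide average plus 3 SD, cut at about 13% in these data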;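 further: forskolin and galanin both at EC90 stimulate the cells; cAMP rise reported by CNG channel membrane potential dye signal; 0% = forskolin plus galanin with DMSO and 100% = forskolin alone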
SMARCA2 activ = SMARCA2 (BRM) function activators, primary screen, cell-based, luminescence, high throughput | activation, % at 9.1 µM | actives 1% (n = 370,000) | AID 652017, 2013 | MG213 cells, MMTV-luciferase reporter, dexamethasone, overnight; in the data active means activation above about 7.8%;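 further: 0% = vehicle wells and 100% = reference activator wells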
NR2F2 inh = NR2F2 transcriptional activity inhibitors, primary screen, cell-based, luciferase reporter, HEK293T, luminescence. HEK293T NGFI-A luciferase reporter. AID 686940, 2013. COUP transcription factor 2 (Homo sapiens), P24468. inhibition, % at 8.6 µM. actives 0.7% (n = 370,000);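 active means inhibition above a per-plate cutoff, mean inhibition of test wells between control levels plus 3 SD, cut at about 38% in these data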;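 further: cells cotransfected with COUP-TFII expression vector driving the NGFI-A reporter; 0% = median of COUP-TF2 test wells and 100% = reporter-only cells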
NR2E3 ag-2 = inhibitors of NR2E3-RetCOR corepressor binding, primary screen, NR2E3 agonist project, biochemical, TR-FRET, GST-NR2E3, biotin-RetCOR | Photoreceptor-specific nuclear receptor (Homo sapiens), Q9Y5X4 | 1536-well | inhibition of corepressor binding, % at 4.78 µM | actives 0.12% (n = 320,000);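 active means percent inhibition above the cutoff of mean plus 3 SD of all tested compounds, set per screening campaign, cut at about 20% in these data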;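 further: 0% = DMSO wells and 100% = biotin wells as full block of FRET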
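Assay system: NR2E3–RetCOR corepressor complex. Quantity: 1.35 nM GST-NR2E3. Buffer or medium: pH 7.5 Tris-based buffer. Reagent: biotinylated RetCOR corepressor at 7 nM final. Schedule: 5 h at 4 °C. Detection: TR-FRET, emission read at 617 and 671 nm. Replicates: one well per compound, singlicate testing.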
VP16 Luc counter = Gal4-VP16 luciferase reporter inhibitors, counter-screen for COUP-TFII antagonist project, cell-based, luminescence, HEK293 | actives 25% (n = 2,500) | shares compounds with NR2F2 inh | inhibition, % at 8.5 µM | AID 687007, 2013; in the data active means inhibition above about 13%
COUP-TFII conf = NR2F2 transcriptional activity inhibitors, confirmation, cell-based, luciferase reporter, HEK293, triplicate; shares compounds with NR2F2 inh; HEK293 NGFI-A luciferase reporter, luminescence; inhibition, % at 8.5 µM; actives 45% (n = 2,500); AID 687008, 2013;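 active means mean inhibition over three repeats above a set limit taken from the earlier primary screen, cut at about 38% in these data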;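 further: 100% = cells given the luciferase reporter alone without the COUP-TF2 vector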
* = called active by the depositor; · = not tested or not shown.

SMILES | NR2E3 ag-1 | GalR3 antagonist | SMARCA2 activ | NR2F2 inh | NR2E3 ag-2 | VP16 Luc counter | COUP-TFII conf
COc1cc(C=C2CCCC(=Cc3ccc(OCC4CO4)c(OC)c3)C2=O)ccc1OCC1CO1 (stereo not drawn) | 30 | -4 | 4 | 69* | · | 25* | 69*
Cc1cccc(C)c1NC(=O)c1cc(S(=O)(=O)N2CCOCC2)ccc1F | -57 | -6 | 1 | 1 | 1 | · | ·
O=C(Nc1ccncc1)c1ccc(Cl)c(S(=O)(=O)N2CCCCC2)c1 | -7 | -4 | -5 | 61* | 3 | 7 | 40*
O=C(C1CCCN(S(=O)(=O)c2ccccc2)C1)N1CCCc2ccccc21 (stereo not drawn) | -10 | -1 | -3 | 37* | 0 | -10 | 8
Cc1c(C)c2ccc(OCC(=O)Nc3ccccn3)c(C)c2oc1=O | -14 | -7 | -8 | 78* | -3 | 82* | 98*
O=S(=O)(c1ccccc1)N1CCC(n2nnc3cc(F)ccc32)CC1 | 7 | -1 | -3 | 10 | 1 | · | ·
COc1ccc(Nc2ncnc3sccc23)cc1OC | -15 | -7 | 7 | -2 | 0 | · | ·
Cc1nc2sc(C(=O)NCc3ccncc3)c(N)c2c(C)c1Cl | · | · | 0 | -2 | · | · | ·
CCOC(=O)[C@]12CCCC3=C1N(CCC3)C(=O)[C@@H](CC(=O)NCCCOC)C2 | · | · | 1 | -10 | · | · | ·
NC(=O)c1ccc(NC(=O)CSc2nnc(-c3ccccc3)n2-c2ccccc2)cc1 | · | · | -2 | -5 | · | · | ·
CN(C)S(=O)(=O)c1ccc(NC(=O)c2ccccn2)cc1 | -94 | 0 | 4 | -42 | -2 | · | ·
Cc1nn(C2CCS(=O)(=O)C2)c(Cl)c1/C=C/C(=O)OCC(=O)c1cc(C)n(-c2ccc(F)cc2)c1C (stereo not drawn) | -29 | -7 | -6 | 63* | 2 | 0 | 37*
Cc1ccc(-c2csc3ncnc(NCCN4CCOCC4)c23)cc1 | 0 | -5 | -4 | 38* | -2 | 9 | 24
C[n+]1cc2c3c(ccc2c2ccc4cc5c(cc4c21)OCO5)OCO3 | · | -4 | -12 | 106* | · | 95* | 107*
Cc1cc(C(=O)COC(=O)c2n[nH]c3ccccc23)c(C)n1CC1CCCO1 (stereo not drawn) | -19 | -6 | -3 | 22 | -1 | · | ·
Cc1cc(Cl)ccc1OCC(=O)Nc1ccncc1 | 12 | 55* | -2 | 40* | 4 | -28 | 23
CCCCNC(=O)C1(C)CCCCN1C(=O)c1ccc2c(c1)C(C)(C)CCC2(C)C (stereo not drawn) | 11 | -8 | -3 | 38* | · | -4 | 29
COc1ccc(S[C@]2(C(=O)NC3CC3)CC(=O)N[C@@H]2c2ccc(OC)cc2)cc1 | · | · | -2 | -3 | · | · | ·
C=CCC1(CC=C)CCCN1C(=O)c1cc(COc2cccc(OC)c2)on1 | 14 | -10 | -5 | -3 | -1 | · | ·
COc1ccc(Cl)cc1Nc1nc(-c2sc(NC(=O)C(C)(C)C)nc2C)cs1 | 38 | -2 | 1 | 41* | 0 | -5 | 42*
Cn1nc(C(C)(C)C)cc1C(=O)N1CCCCC1c1cc(C(=O)Nc2ccc(F)c(Cl)c2)no1 (stereo not drawn) | 36 | -7 | -3 | 41* | · | 3 | 13
O=C1NC(Cc2ccc(O)cc2)c2nc3ccc(Cl)cc3c(=O)n2-c2cc3ccccc3cc21 (stereo not drawn) | -21 | -6 | -5 | 41* | · | 0 | 3
CCOC(=O)c1c(C)nn(-c2ccc(NC(=O)/C=C/C(=O)O)cc2)c1C | 16 | 3 | -10 | 65* | 0 | 36* | 15
CN(CCO)c1cccc2c1S(=O)(=O)N(Cc1cn(Cc3cccc(C(F)(F)F)c3)nn1)Cc1ccccc1O2 | · | · | 2 | -5 | · | · | ·
COc1ccc(-c2cc(N)n(S(=O)(=O)c3ccc(F)cc3)n2)cc1OC | 35 | 4 | -4 | 46* | 1 | 6 | 31
C=CCN=C1NC(CCc2ccccc2)C(C(=O)OC)=C(C)N1Cc1cccc(C(F)(F)F)c1 (stereo not drawn) | · | -2 | -4 | -2 | · | · | ·
